Measured values reported in publication PMC10835759 (RSC Advances, 2024).

Experiments:
rat intestinal sucrase = rat intestinal sucrase (Rattus norvegicus, UniProt P23739); assay: Inhibitory effects on rat intestinal α-glucosidases: sucrase; format: biochemical; settings: for IC50: IC50 Sucrase, rat small intestinal brush border membrane vesicles, sucrose 74 mM, pH 6.0, 37 °C, 30 min; for inhibition (%) Sucrase: at 100 μg mL^−1 (26a: 297 μM, 26b: 271 μM, 26c and 27c: 341 μM, 28a: 326 μM, 28b: 296 μM, 28c: 380 μM)
Sequence of rat intestinal sucrase (P23739 whole entry): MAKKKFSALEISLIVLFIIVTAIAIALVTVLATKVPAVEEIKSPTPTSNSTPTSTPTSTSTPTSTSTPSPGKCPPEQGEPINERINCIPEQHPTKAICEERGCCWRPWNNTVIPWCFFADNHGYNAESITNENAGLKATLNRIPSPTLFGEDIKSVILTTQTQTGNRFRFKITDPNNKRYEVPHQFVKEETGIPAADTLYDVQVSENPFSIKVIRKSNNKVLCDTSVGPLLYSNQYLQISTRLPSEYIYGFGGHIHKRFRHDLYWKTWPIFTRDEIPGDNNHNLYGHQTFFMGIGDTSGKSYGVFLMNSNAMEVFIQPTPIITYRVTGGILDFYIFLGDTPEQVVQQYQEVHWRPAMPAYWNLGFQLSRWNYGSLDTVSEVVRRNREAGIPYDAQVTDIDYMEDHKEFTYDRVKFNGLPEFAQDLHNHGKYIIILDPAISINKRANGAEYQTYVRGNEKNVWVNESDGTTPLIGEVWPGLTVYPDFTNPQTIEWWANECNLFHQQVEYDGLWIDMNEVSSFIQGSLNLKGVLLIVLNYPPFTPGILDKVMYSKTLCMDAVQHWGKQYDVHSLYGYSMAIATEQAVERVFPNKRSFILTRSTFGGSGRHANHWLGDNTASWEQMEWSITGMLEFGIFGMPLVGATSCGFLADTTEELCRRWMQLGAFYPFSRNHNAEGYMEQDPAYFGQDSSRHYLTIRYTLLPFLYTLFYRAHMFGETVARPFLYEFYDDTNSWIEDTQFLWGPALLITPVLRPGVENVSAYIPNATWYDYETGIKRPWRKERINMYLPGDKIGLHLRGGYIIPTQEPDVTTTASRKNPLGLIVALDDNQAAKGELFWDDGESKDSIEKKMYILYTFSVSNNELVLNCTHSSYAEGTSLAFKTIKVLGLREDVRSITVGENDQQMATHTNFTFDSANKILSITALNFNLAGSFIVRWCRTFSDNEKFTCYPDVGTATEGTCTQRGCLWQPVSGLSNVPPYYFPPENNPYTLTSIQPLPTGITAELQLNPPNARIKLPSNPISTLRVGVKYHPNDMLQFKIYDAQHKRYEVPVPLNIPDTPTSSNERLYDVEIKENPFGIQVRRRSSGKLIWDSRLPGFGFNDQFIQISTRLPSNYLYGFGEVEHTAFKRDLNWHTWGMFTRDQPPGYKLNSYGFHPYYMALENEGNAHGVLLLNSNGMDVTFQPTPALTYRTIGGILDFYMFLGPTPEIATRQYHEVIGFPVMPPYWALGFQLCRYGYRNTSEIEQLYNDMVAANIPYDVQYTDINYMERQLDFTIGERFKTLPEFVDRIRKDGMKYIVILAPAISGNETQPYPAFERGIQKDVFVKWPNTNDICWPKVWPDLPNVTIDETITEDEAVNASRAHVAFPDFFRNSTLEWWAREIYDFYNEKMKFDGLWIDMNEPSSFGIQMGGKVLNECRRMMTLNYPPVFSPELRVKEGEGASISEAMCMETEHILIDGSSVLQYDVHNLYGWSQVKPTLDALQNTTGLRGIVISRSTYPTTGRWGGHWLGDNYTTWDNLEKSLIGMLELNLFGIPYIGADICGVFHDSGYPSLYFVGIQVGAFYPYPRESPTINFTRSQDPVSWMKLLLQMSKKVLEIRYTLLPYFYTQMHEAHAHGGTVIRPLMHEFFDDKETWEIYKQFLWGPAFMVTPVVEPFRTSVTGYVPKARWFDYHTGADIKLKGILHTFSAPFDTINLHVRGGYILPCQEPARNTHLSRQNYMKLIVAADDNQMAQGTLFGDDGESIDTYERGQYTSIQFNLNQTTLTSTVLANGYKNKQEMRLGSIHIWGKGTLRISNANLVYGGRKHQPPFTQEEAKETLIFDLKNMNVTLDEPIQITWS

[1] = biological target: rat intestinal isomaltase (Rattus norvegicus, UniProt P23739); assay: Inhibitory effects on rat intestinal α-glucosidases: isomaltase; format: biochemical; settings: at 100 μg mL^−1 (26a: 297 μM, 26b: 271 μM, 26c and 27c: 341 μM, 28a: 326 μM, 28b: 296 μM, 28c: 380 μM)
Sequence of rat intestinal isomaltase (P23739 whole entry): as above

rat α-glucosidase = assay: Glycosidase inhibitory activity, enzymes from rat small intestines; format: biochemical; settings: rat small intestinal enzymes, at 100 μg mL^−1
In short: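 Enzyme source: brush border membrane vesicles prepared from rat small intestine and suspended in 0.1 M maleate buffer, pH 6.0. Test compound in DMSO, diluted in maleate buffer to 10% DMSO (2.5% final). Substrate solutions in maleate buffer: maltose 74 mM, sucrose 74 mM, 7.4 mM for isomaltase. Mixture incubated at 37 °C for 30 min and stopped by boiling for 2 min. Glucose measured by the glucose-oxidase method.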

yeast glucosidase = settings: read-out: Ki, inhibitory activity against yeast glucosidase; cited from earlier work

Compound | IC50 (rat intestinal sucrase) | inhibition (%) Sucrase (rat intestinal sucrase) | inhibition (%) Isomaltase [1] | inhibitory activity against maltase, sucrase and isomaltase (in words) (rat α-glucosidase) | Ki (yeast glucosidase)
OCC[S+](C[C@@H](O)[C@@H](O)CO)C(CO)CO.[Cl-] (single isomer, unassigned) [Compound 26c] | > 341 µM | 3.2% | 5.9% | hardly inhibited | –
OCC[S+](C[C@@H](O)CO)C[C@@H](O)[C@@H](O)CO.[Cl-] (stereo partly drawn) [Compound 27c, [(S)-2,3-Dihydroxypropyl] (2-hydroxyethyl) ((2S,3S)-2,3,4-trihydroxybutyl) sulfonium chloride] | > 341 µM | 4.4% | −2.3% | negligible | –
OCC[S+](CCO)C[C@@H](O)[C@@H](O)CO.[Cl-] [Compound 28c, Di(2-hydroxyethyl) [(2S,3S)-2,3,4-trihydroxybutyl] sulfonium chloride] | > 380 µM | 2.6% | −0.9% | lost considerable activity | –
[O-][C@@H](CO)[C@H](O)C[S@+]1C[C@@H](O)[C@H](O)[C@H]1CO [Neosalacinol (4), neosalacinol, reference compound] | 1.4 µM | – | – | effectively inhibited | –
O=S(=O)([O-])O[C@@H](CO)[C@H](O)C[S@+]1C[C@@H](O)[C@H](O)[C@H]1CO [Salacinol (1), salacinol, reference compound] | – | – | – | effectively inhibited | 14 µM
